Values after ≈ are worked out from the molar mass of the structure shown. Some results are limits rather than exact numbers.

One experiment deals with Enterococcus faecium. Nature of the experiment: In vitro antibacterial activity against Vancomycin-susceptible Enterococcus faecium BM4147.1. The class given is functional. The essentials: (§1)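 MICs by NCCLS broth dilution guidelines, modified by adding 0.02% bovine serum albumin to the growth medium; purified, resynthesized compounds tested against the expanded bacterial panel.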

Experiment [1] can be described thus: Inhibitory activity against elongation factor Tu (EF-Tu). The class given is functional, Bacteria.
The test system of a further experiment is Escherichia coli. Nature of the experiment: In vitro antibacterial activity against Escherichia coli (A G100B). The class given is functional. In outline: as §1
Experiment [2] relates to Haemophilus influenzae. Description: In vitro antibacterial activity against Haemophilus influenzae (ATTC31517). In kind it is functional. The essentials: as §1
Experiment [3] relates to Staphylococcus epidermidis. Description: In vitro antibacterial activity against Staphylococcus epidermidis (ATCC 12228). The class given is functional. The essentials: as §1
For experiment [4], the system named is Staphylococcus aureus. Nature of the experiment: In vitro antibacterial activity against methicillin sensitive Staphylococcus aureus ATCC 25923. In kind it is functional. The essentials: as §1
The subject of a further experiment is Streptococcus pneumoniae. Description: In vitro antibacterial activity against Streptococcus pneumoniae (ATTC49619). In kind it is functional. The essentials:
as §1

In the next experiment the test system is Streptococcus pyogenes. Nature of the experiment: In vitro antibacterial activity against Streptococcus pyogenes (ATTC19615). In kind it is functional. In outline:
as §1

The test system of experiment [5] is Staphylococcus aureus. Nature of the experiment: In vitro antibacterial activity against methicillin resistant Staphylococcus aureus (MRSA) ATCC 33591. The class given is functional.
Experiment [6] deals with Haemophilus influenzae. Description: In vitro antibacterial activity against Haemophilus influenzae (acr, LS-2). In kind it is functional. The essentials: as §1
Experiment [7] relates to Enterococcus faecalis. Nature of the experiment: In vitro antibacterial activity against Vancomycin-resistant Enterococcus faecalis (ATTC51299).
For experiment [8], the system named is Enterococcus faecalis. Description: In vitro antibacterial activity against Vancomycin-resistant Enterococcus faecalis ATCC 51299. The class given is functional.

The IC50 is the concentration that inhibits the measured activity by half. In the case of `CNC(=O)C[C@@H]1NC(=O)c2csc(n2)-c2ccc(-c3nc(C4=N[C@H](C(=O)N5CCC[C@H]5C(N)=O)CO4)cs3)nc2-c2csc(n2)-c2csc(n2)C(C(O)c2ccccc2)NC(=O)CNC(=O)c2nc(sc2COC)[C@H](C(C)C)NC(=O)c2nc1sc2C` (stereo partly specified), the MIC with Enterococcus faecium is 0.015 µg/mL (≈ 0.0116 µM); with Escherichia coli, over 16 µg/mL; against Haemophilus influenzae [2], over 16 µg/mL; in experiment [3], 0.03 µg/mL (≈ 0.0232 µM); in the experiment on Staphylococcus aureus [4], 0.03 µg/mL (≈ 0.0232 µM); in the experiment on Streptococcus pneumoniae, 0.06 µg/mL (≈ 0.0465 µM). For the same compound, the MIC against Streptococcus pyogenes was 0.125 µg/mL (≈ 0.0969 µM); in the experiment with Staphylococcus aureus [5], 0.03 µg/mL (≈ 0.0232 µM); against Haemophilus influenzae [6], over 16 µg/mL; against Enterococcus faecalis [7], 0.015 µg/mL (≈ 0.0116 µM). Also, the IC50 in [1] turned out to be 5 nM.

On to `CNC(=O)C[C@@H]1NC(=O)c2csc(n2)-c2ccc(-c3nc(COC(=O)NCCCCC(=O)O)cs3)nc2-c2csc(n2)-c2csc(n2)C(C(O)c2ccccc2)NC(=O)CNC(=O)c2nc(sc2COC)[C@H](C(C)C)NC(=O)c2nc1sc2C` (stereo partly specified), for which the MIC was 0.125 µg/mL (≈ 0.0996 µM) in the experiment with Enterococcus faecium; 0.5 µg/mL (≈ 0.399 µM) against Enterococcus faecalis [8]; over 16 µg/mL against Escherichia coli; 8 µg/mL (≈ 6.38 µM) in the experiment on Haemophilus influenzae [2]; 0.5 µg/mL (≈ 0.399 µM) in experiment [3]; 0.5 µg/mL (≈ 0.399 µM) against Staphylococcus aureus [4]. Also, the MIC was 2 µg/mL (≈ 1.59 µM) in the experiment with Streptococcus pneumoniae, 4 µg/mL (≈ 3.19 µM) against Streptococcus pyogenes, 0.25 µg/mL (≈ 0.199 µM) with Staphylococcus aureus [5] and 2 µg/mL (≈ 1.59 µM) in the experiment on Haemophilus influenzae [6].

These data come from ChEMBL document CHEMBL1144979, “Combinatorial modification of natural products: synthesis and in vitro analysis of derivatives of thiazole peptide antibiotic GE2270 A: A-ring modifications” (Bioorg Med Chem Lett, 2003).
